Measurements reported in ChEMBL document CHEMBL1135987, “Synthesis of new dihydroindeno[1,2-c]isoquinoline and indenoisoquinolinium chloride topoisomerase I inhibitors having high in vivo anticancer activity in the hollow fiber animal model” (2002).
Activity calls are given as the source filed them. The calls are words filed in the database; no cut-off is given here.

Experiments:
[1] = Cytotoxicity in lung HOP-62 cell line.; format: functional; conditions: Homo sapiens
Method in brief: (§1)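 NCI screen of roughly 55 human cancer cell lines from diverse tumor origins, tested over 10^-4 to 10^-8 M. GI50 is the concentration giving 50% growth inhibition.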

[2] = test system: Panel (Carcinoma cell lines); assay: Mean graph mid point for growth inhibition of all human cancer cell lines tested.; format: functional; set-up: unit: µM
Method in brief: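 NCI screen of roughly 55 human cancer cell lines, test range 10^-4 to 10^-8 M. Mean graph midpoint is the average GI50 over all cell lines successfully tested. GI50 values below or above the range are set to 10^-8 M or 10^-4 M.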

[3] = Cytotoxicity in CNS SF-539 cell line.; format: functional; conditions: Homo sapiens; method in brief: as §1
[4] = Cytotoxicity in melanoma UACC-62 cell line.; format: functional; conditions: Homo sapiens; method in brief: as §1
[5] = target: T1, DNA topoisomerase 1 (Homo sapiens) (UniProt P11387); assay: DNA topoisomerase I mediated cleavage activity tested up to a concentration of 100 uM; Same activity as compound 1
T1 sequence (whole entry): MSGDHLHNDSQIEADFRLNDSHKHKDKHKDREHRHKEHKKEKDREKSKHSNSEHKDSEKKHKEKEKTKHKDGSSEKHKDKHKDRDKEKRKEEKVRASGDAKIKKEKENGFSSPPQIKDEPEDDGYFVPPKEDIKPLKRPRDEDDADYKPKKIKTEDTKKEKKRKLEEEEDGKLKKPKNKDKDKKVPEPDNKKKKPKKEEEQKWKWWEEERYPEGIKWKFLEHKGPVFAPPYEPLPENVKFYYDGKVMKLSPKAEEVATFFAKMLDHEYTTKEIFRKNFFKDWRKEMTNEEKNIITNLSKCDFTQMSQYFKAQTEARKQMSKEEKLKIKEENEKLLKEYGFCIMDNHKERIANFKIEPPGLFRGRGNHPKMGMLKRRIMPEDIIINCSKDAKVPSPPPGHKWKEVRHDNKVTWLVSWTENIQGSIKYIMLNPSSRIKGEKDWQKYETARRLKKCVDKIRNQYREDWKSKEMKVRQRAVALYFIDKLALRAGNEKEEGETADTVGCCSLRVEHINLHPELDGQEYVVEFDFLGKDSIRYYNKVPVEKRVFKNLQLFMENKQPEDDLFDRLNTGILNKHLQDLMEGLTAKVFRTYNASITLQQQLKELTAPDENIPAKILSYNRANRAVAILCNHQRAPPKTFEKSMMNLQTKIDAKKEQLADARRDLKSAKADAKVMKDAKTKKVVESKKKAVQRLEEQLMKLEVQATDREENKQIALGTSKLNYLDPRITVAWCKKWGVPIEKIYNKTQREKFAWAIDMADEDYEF
Method in brief: (§2)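 Baculovirus-expressed human recombinant top1 was incubated with a 161 bp PvuII/HindIII fragment of pBluescript SK(-), 3'-end-labeled at the HindIII site with [α-32P]-dCTP (about 50 000 dpm per reaction), and drug up to 100 μM, for 30 min at 22 °C. Reactions were stopped with 0.5% SDS final. Products ran on denaturing 16% polyacrylamide/7 M urea gels at 51 °C. Cleavage was scored semiquantitatively (+, ++, +++) against the parent lead.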

[6] = Cytotoxicity in ovarian OVCAR-3 cell line.; format: functional; conditions: Homo sapiens; method in brief: as §1
[7] = Cytotoxicity in colon HCT116 cell line.; format: functional; conditions: Homo sapiens, HCT-116; method in brief: as §1
[8] = Cytotoxicity in renal SN12C cell line.; format: functional; conditions: Homo sapiens; method in brief: as §1
[9] = Cytotoxicity in breast MDA-MB-435 cell line.; format: functional; conditions: Homo sapiens; method in brief: as §1
[10] = Cytotoxicity in prostate DU-145 cell line.; format: functional; conditions: Homo sapiens; method in brief: as §1
[11] = target: T1, DNA topoisomerase 1 (Homo sapiens); assay: DNA topoisomerase I mediated cleavage activity tested up to a concentration of 100 uM; Active or inactive; method in brief: as §2
[12] = target: T1, DNA topoisomerase 1 (Homo sapiens); assay: DNA topoisomerase I mediated cleavage activity tested up to a concentration of 100 uM; week activity; method in brief: as §2
[13] = target: T1, DNA topoisomerase 1 (Homo sapiens); assay: DNA topoisomerase I mediated cleavage activity tested up to a concentration of 100 uM; Greater activity than compound 1; method in brief: as §2
[14] = target: T1, DNA topoisomerase 1 (Homo sapiens); assay: DNA topoisomerase I mediated cleavage activity tested up to a concentration of 100 uM; method in brief: as §2

Row | Activity [5] | Activity [11] | Activity [12] | Activity [13] | Activity [14] | SMILES | GI50 [1] | MGM [2] | GI50 [3] | GI50 [4] | GI50 [6] | GI50 [7] | GI50 [8] | GI50 [9] | GI50 [10]
1 | Same activity as compound 1 |  |  |  |  | COc1cc2c(cc1OC)[C@H]1C(=O)c3cc4c(cc3[C@H]1N(CCCBr)C2=O)OCO4 | 120 nM | 0.12 | 40 nM | 50 nM | 400 nM | 70 nM | 30 nM | 150 nM | 30 nM
2 |  |  |  |  |  | CCCCN1C(=O)c2cc(OC)c(OC)cc2[C@H]2C(=O)c3cc4c(cc3[C@H]21)OCO4 | 450 nM | 2.14 | 320 nM | 610 nM | 1400 nM | 110 nM |  | 1600 nM | 
3 |  |  |  |  |  | CCCN1Cc2cc(OC)c(OC)cc2[C@@H]2[C@H]1c1cc3c(cc1[C@@H]2O)OCO3 | 16000 nM | 20.9 | 21700 nM | 18700 nM | 6300 nM | 17800 nM |  | 5800 nM | 33900 nM
4 |  |  |  |  |  | COc1cc2c(cc1OC)[C@H]1C(=O)c3c(ccc4ccccc34)[C@H]1N(CCCBr)C2=O | 1440 nM | 2.95 |  | 2390 nM | 1970 nM | 4020 nM | 2350 nM | 2250 nM | 2460 nM
5 |  |  |  |  |  | COc1cc2c(cc1OC)[C@H]1C(=O)c3cc4c(cc3[C@H]1N(CC#N)C2=O)OCO4 | 5420 nM | 3.28 | 2120 nM | 1730 nM | 2020 nM | 600 nM | 410 nM | 9040 nM | 850 nM
6 |  |  |  |  |  | C/C=C(/C=O)CCN1C(=O)c2cc(OC)c(OC)cc2[C@H]2C(=O)c3cc4c(cc3[C@H]21)OCO4 | 300 nM | 0.95 | 210 nM | 150 nM | 7120 nM | 250 nM | 140 nM | 4460 nM | 220 nM
7 |  |  |  |  |  | COc1cc2c(cc1OC)[C@H]1C(=O)c3cc4c(cc3[C@H]1N(Cc1ccccc1)C2=O)OCO4 | 2930 nM | 1.18 | 380 nM | 1840 nM | 7170 nM | 540 nM | 390 nM |  | 550 nM
8 |  | inactive |  |  |  | CCN1C(=O)c2cc(OC)c(OC)cc2[C@H]2C(=O)c3cc4c(cc3[C@H]21)OCO4 |  | 0.81 |  |  |  |  |  |  | 
9 |  |  | week activity |  |  | COc1cc2c(cc1OC)[C@H]1C(=O)c3cc4c(cc3[C@H]1N(CCCN=[N+]=[N-])C2=O)OCO4 | 360 nM | 0.69 | 330 nM | 290 nM | 1270 nM | 400 nM | 250 nM | 1270 nM | 330 nM
10 |  |  |  | Greater activity than compound 1 |  | CCCC[n+]1cc2cc(OC)c(OC)cc2c2c1-c1cc3c(cc1C2)OCO3.[Cl-] | 3060 nM | 1.31 | 2160 nM | 510 nM | 280 nM | 1580 nM | 430 nM | 1370 nM | 2690 nM
11 | Same activity as compound 1 |  |  |  |  | CC[n+]1cc2cc(OC)c(OC)cc2c2c1-c1cc3c(cc1C2)OCO3.[Cl-] |  | 13 |  |  |  |  |  |  | 
12 |  |  |  |  |  | COC(=O)CCCN1C(=O)c2cc(OC)c(OC)cc2[C@H]2C(=O)c3cc4c(cc3[C@H]21)OCO4 | 820 nM | 1.48 | 710 nM | 530 nM | 2430 nM | 340 nM | 240 nM | 2890 nM | 630 nM
13 |  |  |  |  | 0 | C=CCN1C(=O)c2cc(OC)c(OC)cc2[C@H]2C(=O)c3cc4c(cc3[C@H]21)OCO4 |  | 0.98 |  |  |  |  |  |  | 
14 |  |  |  |  |  | COc1cc2c(cc1OC)[C@H]1C(=O)c3cc4c(cc3[C@H]1N(CCCCl)C2=O)OCO4 | 80 nM | 0.11 | 20 nM | 20 nM | 360 nM | 160 nM | 20 nM | 330 nM | 30 nM
15 |  |  |  |  |  | CCOC(=O)CCCN1C(=O)c2cc(OC)c(OC)cc2[C@H]2C(=O)c3cc4c(cc3[C@H]21)OCO4 | 2220 nM | 7.76 |  | 3040 nM | 22000 nM | 1810 nM | 2070 nM | 16500 nM | 3070 nM
16 | Same activity as compound 1 |  |  |  |  | COc1cc2c3c(n(C)c(=O)c2cc1OC)-c1cc2c(cc1C3=O)OCO2 |  | 20 |  |  |  |  |  |  | 
17 |  |  |  |  |  | CCCN1C(=O)c2cc(OC)c(OC)cc2[C@H]2C(=O)c3cc4c(cc3[C@H]21)OCO4 | 590 nM | 0.69 | 440 nM | 260 nM | 920 nM | 390 nM | 430 nM | 1100 nM | 310 nM
18 |  |  |  |  |  | COc1cc2c(cc1OC)[C@H]1C(=O)c3cc4c(cc3[C@H]1N(CC(F)(F)F)C2=O)OCO4 | 34000 nM | 6.6 | 7630 nM | 4120 nM | 7960 nM | 14400 nM | 7870 nM | 7600 nM | 7500 nM
19 |  |  |  |  |  | COc1cc2c(cc1OC)[C@H]1C(=O)c3c(ccc4ccccc34)[C@H]1N(CCCCl)C2=O | 2760 nM | 4.22 | 14700 nM | 3730 nM | 1930 nM | 6520 nM | 11600 nM | 2480 nM | 5490 nM
20 |  |  |  | Greater activity than compound 1 |  | CCC[n+]1cc2cc(OC)c(OC)cc2c2c1-c1cc3c(cc1C2)OCO3.[Cl-] | 3980 nM | 4.1 | 1080 nM | 2190 nM | 1000 nM | 3550 nM | 640 nM | 3370 nM | 10500 nM
